Assay results: article PMC3104004 (European Journal of Nuclear Medicine and Molecular Imaging, 2011)

Tests used:
[1] = test system: kidney of PC-3-bearing mice; settings: PC-3-bearing athymic mice, 30 min after injection; ref 26 (Zheng et al.); cited from earlier work
[2] = test system: human prostate VCaP xenografts; assay: Dynamic PET scanning with quantitative VOI analysis in VCaP tumour-bearing mice; format: in vivo, male NMRI nu/nu mice
In short: (§1)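 Male NMRI nu/nu mice, 6–7 weeks old, inoculated s.c. in the right shoulder with ~5×10^6 VCaP or PC-3 cells in PBS. Under isoflurane/oxygen, prone, on a microPET with a heating mat. Test tracer 100 μl (8.1–1.2 MBq) given by tail-vein cannula; dynamic full-body scan for 20 min from injection. Tumour VOIs drawn manually, averaged over two analysts. %ID/g = VOI activity/injected dose ×100; steady-state taken from last 10 min; median, IQR; Mann-Whitney U.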

PC-3 tumours = assay: Dynamic PET scanning with quantitative VOI analysis in PC-3 tumour-bearing mice; format: in vivo, male NMRI nu/nu mice; settings: tail vein injection 100 μl; last 10 min of 20 min scan; N = 3
In short: as §1

[3] = test system: VCaP tumour and preselected organs; assay: Ex vivo biodistribution in VCaP tumour-bearing mice; parameters: species or system male NMRI nu/nu mice; settings: 30 min after injection, 100 μl iv
In short: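 Done after PET. VCaP-bearing mice killed 60 min after i.v. tail-vein 68Ga-labelled bombesin-analogue tracer (300 pmol, 1.5–0.5 MBq), or 30 min after 18F-choline tracer (100 μl, 8.1–1.2 MBq). Gamma-counted: tumour, liver, heart, blood, muscle, tail, kidneys, pancreas and colon. %ID/g corrected for activity left in the tail; mean ± SD, four mice per tracer; unpaired t-test.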

| SMILES | kidney uptake [1] [%ID/g] | time at which tumour uptake reached a plateau phase ([2]; dynamic PET, VCaP tumour, after injection) | VCaP tumour uptake determined from PET at steady-state (plateau phase) ([2]; tail vein injection 100 μl, 8.1–1.2 MBq, 10–20 min after injection, N = 8) [%ID/g] | PC-3 tumour uptake from PET (plateau phase) (PC-3 tumours) [%ID/g] | uptake in blood ([3]; VCaP-bearing mice, N = 4) [%ID/g tissue] | uptake in heart ([3]; VCaP-bearing mice, N = 4) [%ID/g tissue] | uptake in kidneys ([3]; VCaP-bearing mice, N = 4) [%ID/g] | uptake in liver ([3]; VCaP-bearing mice, N = 4) [%ID/g tissue] | uptake in muscle ([3]; VCaP-bearing mice, N = 4) [%ID/g tissue] | uptake in pancreas (GRPR-positive) ([3]; VCaP-bearing mice, N = 4) [%ID/g] | VCaP tumour uptake (biodistribution) ([3]; ex vivo counting) [%ID/g] |
| --- | --- | --- | --- | --- | --- | --- | --- | --- | --- | --- | --- |
| C[N+](C)([11CH3])CCO [^11C-choline] | 5.1 ± 1.8 | – | – | – | – | – | – | – | – | – | – |
| C[N+](C)(C[18F])CCO [^18F-FCH, N-[^18F]-fluoromethyl-N-(2-hydroxyethyl)-N,N-dimethylammonium] | – | less than 10 min | 1.6 ± 0.5 | 1.2 ± 0.3 | 0.8 ± 0.1 | 4.7 ± 0.5 | 35.7 ± 4.1 | 13.0 ± 1.7 | 0.9 ± 0.2 | 3.6 ± 1.0 | 2.1 ± 0.4 |
